Assays:
Plasma [1] = assay: Biodistribution in Wistar rat plasma at 40+/-4 MBq, iv after 60 mins; type: ADME, organism-based; conditions: in vivo, 1 h
[2] = Biodistribution in Wistar rat medulla at 40+/-4 MBq, iv after 80 mins; type: ADME, organism-based, Medulla of organ; conditions: in vivo
Outline: (§1)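 Male Wistar rats (12 h light/dark, chow ad libitum) were fitted with a femoral arterial cannula under isoflurane. They were pretreated via tail vein with saline, cyclosporin A (50 mg/kg), or nonradioactive tracer compound (15 mg/kg; 10 mg/mL in saline with 35% ethanol). The 11C tracer was then given via penile vein, followed by 76 min microPET. Animals were then terminated; excised tissues were weighed and gamma-counted with decay correction. Values are SUVs (tissue MBq/g × body weight g / injected MBq).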

[3] = Biodistribution in Wistar rat bulbus olfactorius at 40+/-4 MBq, iv after 80 mins; type: ADME, organism-based, Olfactory bulb; conditions: in vivo
Spleen = assay: Biodistribution in Wistar rat spleen at 40+/-4 MBq, iv after 80 mins; type: ADME, organism-based; conditions: in vivo
[4] = Biodistribution in 50 mg/kg cyclosporin A pretreated Wistar rat red blood cells at 27+/-2 MBq, iv after 80 mins; type: ADME, organism-based, Erythrocyte; design: dose 50 mg/kg, route intravenous; conditions: in vivo
[5] = Biodistribution in Wistar rat amygdala at 40+/-4 MBq, iv after 80 mins; type: ADME, organism-based; conditions: in vivo
Lung = assay: Biodistribution in Wistar rat lung at 40+/-4 MBq, iv after 80 mins; type: ADME, organism-based; conditions: in vivo; outline: as §1
[6] = Biodistribution in Wistar rat parietal/temporal/occipital cortex at 40+/-4 MBq, iv after 80 mins; type: ADME, organism-based; conditions: in vivo; outline: as §1
Plasma [7] = assay: Biodistribution in 50 mg/kg cyclosporin A pretreated Wistar rat plasma at 27+/-2 MBq, iv after 80 mins; type: ADME, organism-based; design: dose 50 mg/kg, route intravenous; conditions: in vivo
Liver [8] = assay: Biodistribution in 50 mg/kg cyclosporin A pretreated Wistar rat liver at 27+/-2 MBq, iv after 80 mins; type: ADME, organism-based; design: dose 50 mg/kg, route intravenous; conditions: in vivo
Plasma [9] = assay: Biodistribution in Wistar rat plasma at 40+/-4 MBq, iv after 80 mins; type: ADME, organism-based; conditions: in vivo
Bone = assay: Biodistribution in Wistar rat bone at 40+/-4 MBq, iv after 80 mins; type: ADME, organism-based, Bone element; conditions: in vivo
[10] = Biodistribution in 50 mg/kg cyclosporin A pretreated Wistar rat cingulate cortex at 27+/-2 MBq, iv after 80 mins; type: ADME, organism-based; design: dose 50 mg/kg, route intravenous; conditions: in vivo
Outline: (§2)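 Male Wistar rats pretreated via tail vein with saline or cyclosporin A (50 mg/kg, commercial solution), then given the [11C] tracer via penile vein. After microPET scanning the anesthetized rats were killed. Tissues were excised and weighed, and blood was centrifuged into plasma and cells. γ counting with decay correction. Results as SUV (tissue MBq/g × body weight/injected dose).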

Heart = assay: Biodistribution in 50 mg/kg cyclosporin A pretreated Wistar rat heart at 27+/-2 MBq, iv after 80 mins; type: ADME, organism-based; design: dose 50 mg/kg, route intravenous; conditions: in vivo
Duodenum [11] = assay: Biodistribution in Wistar rat duodenum at 40+/-4 MBq, iv after 80 mins; type: ADME, organism-based; conditions: in vivo; outline: as §1
Ileum = assay: Biodistribution in 50 mg/kg cyclosporin A pretreated Wistar rat ileum at 27+/-2 MBq, iv after 80 mins; type: ADME, organism-based; design: dose 50 mg/kg, route intravenous; conditions: in vivo
[12] = Biodistribution in 50 mg/kg cyclosporin A pretreated Wistar rat medulla at 27+/-2 MBq, iv after 80 mins; type: ADME, organism-based, Medulla of organ; design: dose 50 mg/kg, route intravenous; conditions: in vivo
Striatum [13] = assay: Biodistribution in Wistar rat striatum at 40+/-4 MBq, iv after 80 mins; type: ADME, organism-based; conditions: in vivo
[14] = Biodistribution in 50 mg/kg cyclosporin A pretreated Wistar rat trachea at 27+/-2 MBq, iv after 80 mins; type: ADME, organism-based; design: dose 50 mg/kg, route intravenous; conditions: in vivo
Duodenum [15] = assay: Biodistribution in 50 mg/kg cyclosporin A pretreated Wistar rat duodenum at 27+/-2 MBq, iv after 80 mins; type: ADME, organism-based; design: dose 50 mg/kg, route intravenous; conditions: in vivo; outline: as §2
Muscle tissue = assay: Biodistribution in Wistar rat muscle at 40+/-4 MBq, iv after 80 mins; type: ADME, organism-based; conditions: in vivo; outline: as §1
Liver [16] = assay: Biodistribution in Wistar rat liver at 40+/-4 MBq, iv after 80 mins; type: ADME, organism-based; conditions: in vivo; outline: as §1
[17] = Biodistribution in 50 mg/kg cyclosporin A pretreated Wistar rat bulbus olfactorius at 27+/-2 MBq, iv after 80 mins; type: ADME, organism-based, Olfactory bulb; design: dose 50 mg/kg, route intravenous; conditions: in vivo; outline: as §2
Kidney = assay: Biodistribution in Wistar rat kidney at 40+/-4 MBq, iv after 80 mins; type: ADME, organism-based; conditions: in vivo; outline: as §1
Colon = assay: Biodistribution in 50 mg/kg cyclosporin A pretreated Wistar rat colon at 27+/-2 MBq, iv after 80 mins; type: ADME, organism-based; design: dose 50 mg/kg, route intravenous; conditions: in vivo; outline: as §2
[18] = Biodistribution in Wistar rat fat at 40+/-4 MBq, iv after 80 mins; type: ADME, organism-based, Adipose tissue; conditions: in vivo; outline: as §1
Striatum [19] = assay: Biodistribution in 50 mg/kg cyclosporin A pretreated Wistar rat striatum at 27+/-2 MBq, iv after 80 mins; type: ADME, organism-based; design: dose 50 mg/kg, route intravenous; conditions: in vivo
[20] = Biodistribution in Wistar rat red blood cells at 40+/-4 MBq, iv after 80 mins; type: ADME, organism-based, Erythrocyte; conditions: in vivo

SUV (Plasma [1]): 0.34
SUV [2]: 0.41
SUV [3]: 0.33
SUV (Spleen): 1.64
SUV [4]: 0.16
SUV [5]: 0.37
SUV (Lung): 1.19
SUV [6]: 0.36
SUV (Plasma [7]): 0.32
SUV (Liver [8]): 2.67
SUV (Plasma [9]): 0.29
SUV (Bone): 0.28
SUV [10]: 0.88
SUV (Heart): 0.34
SUV (Duodenum [11]): 2.74
SUV (Ileum): 1.1
SUV [12]: 1.14
SUV (Striatum [13]): 0.31
SUV [14]: 0.74
SUV (Duodenum [15]): 2.58
SUV (Muscle tissue): 0.37
SUV (Liver [16]): 3.27
SUV [17]: 0.84
SUV (Kidney): 1.45
SUV (Colon): 1.81
SUV [18]: 0.36
SUV (Striatum [19]): 0.87
SUV [20]: 0.18
Structure (SMILES): COc1cc2c(cc1OC)CN(CCCC1CCCc3c(O[11CH3])cccc31)CC2 (stereo not drawn)

Source: ChEMBL document CHEMBL1137781, “Synthesis and preclinical evaluation of novel PET probes for P-glycoprotein function and expression” (J Med Chem, 2009)
